Measurements from ChEMBL document CHEMBL1138503, “(Z)- and (E)-2-(1,2-dihydroxyethyl)methylenecyclopropane analogues of 2'-deoxyadenosine and 2'-deoxyguanosine. Synthesis of all stereoisomers, absolute configuration, and antiviral activity” (J Med Chem, 2009).
Active and inactive are the calls of the source. The calls are words filed in the database; no cut-off is given here.

Assays:
[1] = tested on: Hepatitis B virus; experiment: Antiviral activity against Hepatitis B virus; assay type: functional, organism-based
[2] = target: T1, Adenosine deaminase (Bos taurus) (UniProt P56658); experiment: Activity of calf intestine adenosine deaminase assessed as deamination after 24 hrs; parameters: concentration or dose not given beside the values
T1 sequence (whole entry): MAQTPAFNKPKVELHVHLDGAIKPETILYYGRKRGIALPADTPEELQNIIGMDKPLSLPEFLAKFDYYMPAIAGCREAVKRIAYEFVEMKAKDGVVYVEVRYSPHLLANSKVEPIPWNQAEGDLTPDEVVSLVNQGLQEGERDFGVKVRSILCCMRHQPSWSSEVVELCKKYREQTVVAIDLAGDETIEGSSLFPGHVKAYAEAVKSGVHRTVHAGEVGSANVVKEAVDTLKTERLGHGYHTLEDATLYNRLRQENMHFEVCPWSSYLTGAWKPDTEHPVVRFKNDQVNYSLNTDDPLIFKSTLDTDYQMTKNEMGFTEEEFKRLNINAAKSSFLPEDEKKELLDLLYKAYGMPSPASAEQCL
How it was run: (§1)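 Substrate (2 µmol) stirred with calf intestine ADA (1.7 units) in 0.05 M Na2HPO4, pH 7.5, 0.6 mL total. Aliquots withdrawn, diluted with buffer, and UV spectra recorded. Deamination followed as the fall in absorbance at 260 nm, expressed as percent deaminated at 24 h and 48 h.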

[3] = tested on: Human betaherpesvirus 5; experiment: Antiviral activity against Human cytomegalovirus Towne infected in human foreskin fibroblast cells by plaque reduction assay; assay type: functional, organism-based; conditions: Human betaherpesvirus 5, Towne
How it was run: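 HCMV Towne in human foreskin fibroblasts, plaque reduction assay; EC50 from plaque counts; cytotoxicity scored visually in uninfected HFF used for the plaque assays.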

[4] = tested on: HFF; experiment: (§2) Cytotoxicity against HFF cells by neutral red uptake assay; assay type: cell-based; conditions: human, hff
How it was run: (§3)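 Uninfected HFF cells, run alongside the HCMV cytopathic effect inhibition assay. Cytotoxicity read by neutral red uptake.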

[5] = tested on: Human betaherpesvirus 5; experiment: Antiviral activity against Human cytomegalovirus AD169 infected in human foreskin fibroblast cells assessed as inhibition of virus-induced cytopathic effect; assay type: functional, organism-based; conditions: Human betaherpesvirus 5, AD169, Fibroblast
How it was run: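 HCMV strain AD169 grown in human foreskin fibroblasts; cytopathic effect (CPE) inhibition assay gives EC50; cytotoxicity taken by neutral red uptake.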

[6] = tested on: Hepatitis C virus; experiment: Antiviral activity against Hepatitis C virus; assay type: functional, organism-based; conditions: Hepacivirus hominis
[7] = target: T1, Adenosine deaminase (Bos taurus); experiment: Activity of calf intestine adenosine deaminase assessed as deamination after 48 hrs; parameters: concentration or dose not given beside the values; how it was run: as §1
[8] = Cytotoxicity against human Akata cells; assay type: cell-based
[9] = tested on: Human gammaherpesvirus 4; experiment: Antiviral activity against Epstein-Barr virus infected in human Akata cells by DNA hybridization assay; assay type: functional, organism-based; conditions: human gammaherpesvirus 4, Akata
How it was run: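 EBV DNA hybridization assay run in Akata cells; EC50 by DNA hybridization.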

[10] = tested on: HFF; experiment: (§4) Cytotoxicity against HFF cells by plaque reduction assay; assay type: cell-based; conditions: human, hff
How it was run: (§5)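 Cytotoxicity scored visually in uninfected HFF cells run alongside the HCMV plaque reduction assays.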

[11] = as §2; assay type: cell-based; conditions: human, HFF cells; how it was run: as §3
[12] = as §4; assay type: cell-based; conditions: human, HFF cells; how it was run: as §5
[13] = tested on: Human betaherpesvirus 5; experiment: Antiviral activity against cyclopropavir-resistant Human cytomegalovirus isolate 2696r with phosphotransferase UL97 mutation by plaque reduction assay; assay type: functional, organism-based; conditions: Human betaherpesvirus 5, isolate 2696r
How it was run: (§6)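 Plaque reduction in HFF cells with UL97-mutant HCMV raised from Towne: E8 (two point mutations in UL97, selected by growth in synadenol) and 2696r (truncated UL97, selected in cyclopropavir). Four drug concentrations tested in duplicate; EC50 from plaque counts.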

[14] = tested on: Human betaherpesvirus 5; experiment: Antiviral activity against Human cytomegalovirus E8 with phosphotransferase UL97 two point mutation by plaque reduction assay; assay type: functional, organism-based; conditions: Human betaherpesvirus 5, E8; how it was run: as §6
[15] = tested on: Murid betaherpesvirus 1; experiment: Antiviral activity against Murine cytomegalovirus infected in mouse embryonic fibroblast cells by plaque reduction assay; assay type: functional, organism-based; conditions: Murid betaherpesvirus 1, Fibroblast
How it was run: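 MCMV plaque reduction assay in mouse embryonic fibroblast (MEF) cells; EC50 from plaque counts.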

[16] = tested on: MEF; experiment: Cytotoxicity against MEF cells; assay type: cell-based; conditions: mouse
[17] = tested on: Human alphaherpesvirus 1; experiment: Antiviral activity against HSV1 infected in human foreskin fibroblast cells; assay type: functional, organism-based
[18] = Cytotoxicity against african green monkey BSC1 cells; assay type: cell-based; conditions: chlorocebus aethiops, bsc-1
[19] = tested on: Human alphaherpesvirus 3; experiment: Antiviral activity against Varicella zoster virus infected in human foreskin fibroblast cells; assay type: functional, organism-based; conditions: Human alphaherpesvirus 3, Fibroblast
[20] = tested on: Human alphaherpesvirus 1; experiment: Antiviral activity against HSV1 infected in african green monkey BSC1 cells by ELISA; assay type: functional, organism-based; conditions: Human alphaherpesvirus 1, BSC-1
[21] = tested on: Human alphaherpesvirus 2; experiment: Antiviral activity against HSV2 infected in human foreskin fibroblast cells; assay type: functional, organism-based

Row | Compound | Activity [1] | Activity [2] [%] | EC50 [3] [µM] | CC50 [4] [µM] | EC50 [5] [µM] | Activity [6] | Activity [7] [%] | CC50 ([8]; akata) [µM] | EC50 [9] [µM] | also measured
1 | Nc1ncnc2c1ncn2/C=C1\C[C@H]1[C@H](O)CO | inactive | 65 | > 100 | 194 | > 60 | inactive | 85 | 72.7 | 9.8 | –
2 | Nc1nc2c(ncn2/C=C2/C[C@@H]2[C@@H](O)CO)c(=O)[nH]1 | inactive | – | > 100 | – | > 300 | inactive | – | 56 | > 20 | –
3 | Nc1ncnc2c1ncn2/C=C1\C[C@@H]1[C@H](O)CO | inactive | 85 | > 100 | – | > 60 | inactive | 100 | 57 | > 20 | CC50 [10]: > 100 µM
4 | Nc1nc2c(ncn2/C=C2\C[C@@H]2[C@@H](O)CO)c(=O)[nH]1 | inactive | – | > 100 | – | > 300 | inactive | – | 61 | 18 | –
5 | Nc1nc2c(ncn2/C=C2/C[C@@H]2[C@H](O)CO)c(=O)[nH]1 | inactive | – | > 100 | – | > 300 | inactive | – | 54 | 43 | –
6 | Nc1ncnc2c1ncn2/C=C1/C[C@H]1[C@@H](O)CO | inactive | 0 | > 100 | – | > 60 | inactive | 0 | 61.5 | 52.6 | –
7 | Nc1nc2c(ncn2/C=C2/CC2(CO)CO)c(=O)[nH]1 [FILOCICLOVIR] | inactive | – | 0.46 | – | 0.49 | inactive | – | – | 0.22 | CC50 [11]: > 100 µM; CC50 [12]: > 100 µM; EC50 [13]: 28 µM; EC50 [14]: 8 µM
8 | Nc1ncnc2c1ncn2/C=C1/C[C@H]1[C@H](O)CO | inactive | 0 | > 100 | 206 | > 60 | inactive | 0 | 93.5 | 60 | –
9 | Nc1ncnc2c1ncn2/C=C1\C[C@@H]1[C@@H](O)CO | inactive | 100 | > 100 | – | > 300 | inactive | 100 | 50.6 | 50.4 | –
10 | Nc1nc2c(ncn2/C=C2/C[C@H]2[C@@H](O)CO)c(=O)[nH]1 | inactive | – | 6.8 | 299 | 7.5 | inactive | – | 78 | 8 | EC50 [15]: 11.3 µM; Activity [16]: Not Active; Activity [17]: inactive; CC50 [18]: > 100 µM; EC50 [19]: 47 µM; CC50 [10]: > 100 µM; EC50 [13]: > 100 µM; EC50 [14]: 72 µM; EC50 [20]: 50 µM; Activity [21]: inactive
11 | Nc1ncnc2c1ncn2/C=C1/C[C@@H]1[C@H](O)CO | inactive | 45 | > 100 | – | 300 | inactive | 80 | 50.5 | > 20 | –
12 | Nc1nc2c(ncn2/C=C2\C[C@H]2[C@@H](O)CO)c(=O)[nH]1 | inactive | – | > 100 | 298 | > 60 | inactive | – | 75 | 40 | –
13 | Nc1nc(O)c2ncn(COC(CO)CO)c2n1 [GANCICLOVIR] | – | – | – | – | – | – | – | – | – | CC50 [11]: > 100 µM; CC50 [12]: > 100 µM
14 | Nc1nc2c(ncn2COC(CO)CO)c(=O)[nH]1 [GANCICLOVIR] | inactive | – | 1.2 | – | 0.04 | inactive | – | – | – | EC50 [15]: 5.5 µM; EC50 [13]: 42 µM; EC50 [14]: 22 µM
15 | Nc1nc2c(ncn2COCCO)c(=O)[nH]1 [ACYCLOVIR] | inactive | – | – | – | – | inactive | – | – | 3.3 | CC50 ([8]; Akata cells): > 100 µM
16 | Nc1nc2c(ncn2/C=C2/C[C@H]2[C@H](O)CO)c(=O)[nH]1 | inactive | – | > 100 | – | > 300 | inactive | – | 62.6 | > 20 | –
17 | Nc1nc2c(ncn2/C=C2\C[C@H]2[C@H](O)CO)c(=O)[nH]1 | inactive | – | > 100 | – | > 300 | inactive | – | 86.6 | 58.7 | CC50 [10]: > 300 µM
18 | Nc1ncnc2c1ncn2/C=C1\C[C@H]1[C@@H](O)CO | inactive | 100 | > 100 | 264 | > 60 | inactive | 100 | 73 | 17 | –
19 | Nc1nc2c(ncn2/C=C2\C[C@@H]2[C@H](O)CO)c(=O)[nH]1 | inactive | – | > 100 | > 300 | > 60 | inactive | – | 67 | > 20 | –
20 | Nc1ncnc2c1ncn2/C=C1/C[C@@H]1[C@@H](O)CO | inactive | 65 | > 100 | > 300 | > 60 | inactive | 80 | 55 | 43 | –
